{"source": "ChEMBL document CHEMBL3259808", "about": "“Optimization of antitrypanosomatid agents: identification of nonmutagenic drug candidates with in vivo activity” (J Med Chem, 2014)", "key": {"[1]": {"test_system": "Trypanosoma cruzi", "test": "Antitrypanosomal activity against Trypanosoma cruzi Sylvio X-10 amastigotes infected in African green monkey Vero cells assessed as eradication of amastigotes after 5 days by Giemsa staining-based assay", "type": "functional, organism-based", "conditions": "Sylvio X-10, Vero, 120 h", "in_short": "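VERO cells in RPMI 1640 with 10% hiFCS were allowed to adhere for 24 h at 37 °C in 5% CO₂, then infected with tissue-derived trypomastigotes at 10:1. Free parasites were washed off after 24 h, and cultures were treated at five compound doses (text gives 72 h / 5 days). Cultures were methanol-fixed and Giemsa-stained, and infected cells were counted among 300. Quadruplicates were run in three independent experiments. IC50/IC90 were obtained by sigmoidal regression.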"}, "[2]": {"test": "Selectivity index, ratio of IC50 for African green monkey Vero cells to IC50 for Trypanosoma cruzi Sylvio X-10 amastigotes", "type": "toxicity, cell-based", "conditions": "read-out: Ratio IC50", "in_short": "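VERO cytotoxicity: cells exposed 48 h at 37 °C, 5% CO2 to serial dilutions from a maximum of 2000 μM (DMSO stocks; DMSO <0.1% control); growth inhibition read by MTT at 570 nm. Amastigote IC50: Sylvio X-10-infected VERO cells, five doses, infected cells counted among 300 (Giemsa), quadruplicate, three experiments, sigmoidal fit. SI = IC50 VERO / IC50 amastigote.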"}, "[3]": {"test": "Selectivity index, ratio of IC50 for human RBC to IC50 for Trypanosoma cruzi Sylvio X-10 amastigotes", "in_short": "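Hemolysis: washed human erythrocytes (2% w/v in PBS) incubated 24 h at 37 °C with compound at final 50, 100 and 200 μM. Ten replicates per concentration. Hemoglobin release read at 405 nm against water lysis as 100%; amphotericin B 1.5 μM was the positive control. SI = IC50 red cells / parasite IC50 (Sylvio X-10 amastigotes or Tulahuen 2 epimastigotes).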"}, "[4]": {"test_system": "Trypanosoma cruzi", "test": "Antitrypanosomal activity against Trypanosoma cruzi Y trypomastigotes assessed as growth inhibition at 25 uM after 48 hrs by microscopic analysis relative to control", "type": "functional", "conditions": "read-out: GI", "in_short": "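Blood was collected by cardiac puncture, with sodium citrate, from BALB/c mice 7 days after infection. Compound was dissolved in minimal DMSO and diluted in PBS (final 25 μM). Drug solution was mixed with infected blood (about 10⁶ parasites/mL) in triplicate, shaken 10 min at room temperature, then held at 4 °C for 48 h. Parasites were counted microscopically against untreated infected blood. Gentian violet 250 μg/mL was the reference.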"}, "[5]": {"test_system": "Salmonella typhimurium", "test": "Mutagenic activity in Salmonella typhimurium TA98 at 5 to 400 ug/plate by Ames test", "type": "toxicity, organism-based", "conditions": "salmonella enterica subsp. enterica serovar typhimurium", "in_short": "(§1)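 Ames plate-incorporation assay with S. typhimurium TA98 in Vogel-Bonner E minimal glucose agar. Toxicity toward the bacteria was checked first. DMSO solutions were run in triplicate at five consecutive third-dilutions, starting at the highest non-toxic dose. Positive controls were 4-nitro-o-phenylenediamine (20.0 μg/plate) and 2-aminofluorene (10.0 μg/plate); DMSO was the negative control. Revertants were counted manually. A compound was called mutagenic when revertants were at least twice the negative control at two or more consecutive doses.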"}, "[6]": {"test_system": "Salmonella typhimurium", "test": "Mutagenic activity in Salmonella typhimurium TA98 at 5 to 400 ug/plate by Ames test in presence of mouse liver S9 fraction", "type": "toxicity, organism-based", "conditions": "salmonella enterica subsp. enterica serovar typhimurium", "in_short": "as §1"}, "[7]": {"test_system": "Salmonella typhimurium", "test": "Mutagenic activity in Salmonella typhimurium TA102 at 3.09 to 250 ug/plate by Ames test in presence of mouse liver S9 fraction", "type": "toxicity, organism-based", "conditions": "salmonella enterica subsp. enterica serovar typhimurium", "in_short": "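Plate-incorporation Ames test on minimal glucose agar with 500 μL Aroclor-treated mouse liver S9 added. DMSO solutions were tested at five consecutive 3-fold dilutions from the highest non-toxic dose, in triplicate, with a DMSO negative control. Revertants were counted manually; a compound was scored mutagenic when revertants were at least twice the negative control for two or more consecutive doses.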"}, "[8]": {"test_system": "Salmonella typhimurium", "test": "Mutagenic activity in Salmonella typhimurium TA1537 at 3.09 to 250 ug/plate by Ames test", "type": "toxicity, organism-based", "conditions": "salmonella enterica subsp. enterica serovar typhimurium", "in_short": "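Direct plate incubation on minimal glucose agar (Vogel-Bonner E). Compound toxicity to the bacteria was checked first. DMSO solutions were tested at five consecutive 3-fold dilutions, starting from the highest non-toxic dose, in triplicate, without metabolic activation. DMSO served as negative control. Revertants were counted manually; mutagenic = revertants at least double the negative control at two or more consecutive doses.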"}, "[9]": {"test": "Stability of the compound in aqueous solution assessed as compound remaining at 1 mM at pH 6 after 1 hr by TLC analysis", "type": "physicochemical", "conditions": "aqueous solution, pH 6; read-out: Stability", "in_short": "(§2)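 DMSO stocks diluted to final 1 mM in KCl·HCl pH 1.0, citrate pH 6.0, Tris·HCl pH 7.4 or borax·HCl pH 9.0 buffer. Incubated 1 h at 37 °C, then ethyl acetate extracts checked by TLC for decomposition products.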"}, "[10]": {"test": "Stability of the compound in aqueous solution assessed as compound remaining at 1 mM at pH 7.4 after 1 hr by TLC analysis", "type": "physicochemical", "conditions": "aqueous solution, pH 7.4; read-out: Stability", "in_short": "as §2"}, "[11]": {"test": "Stability of the compound in eumulgin HRE 40, sodium oleate, soya phosphatidylcholine, cholesterol, and phosphate buffer at pH 7.4 at 4 degC", "type": "physicochemical", "in_short": "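Storage stability of the compound in vehicle V2, a microemulsion of surfactant (Eumulgin HRE 40/sodium oleate/soya phosphatidylcholine, 10%), cholesterol oil phase (10%) and pH 7.4 phosphate buffer (80%), followed over 1 week at 4 °C.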"}, "[12]": {"test_system": "Trypanosoma cruzi", "test": "Antitrypanosomal activity against Trypanosoma cruzi CL Brener infected in BALB/c mouse assessed as peak of maximum parasitemia at 107 umol/kg/day, po for 14 days administered in cholesterol/surfactant/phosphate buffer measured up to 60 days relative to control", "type": "functional", "in_short": "(§3)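 Male BALB/c mice (30 days old, 25–30 g, SPF) were infected i.p. with 10³ blood trypomastigotes, n = 7/group. Daily oral gavage in a microemulsion (cholesterol oil phase, phosphatidylcholine/sodium oleate/polyoxyl-40 hydrogenated castor oil surfactant, phosphate buffer pH 7.4) ran for 14 days from day 6; vehicle controls were included. Parasitemia was read weekly in tail-vein blood by hemocytometer for 60 days, with survival recorded.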"}, "[13]": {"test_system": "Trypanosoma cruzi", "test": "Antitrypanosomal activity against Trypanosoma cruzi CL Brener infected in BALB/c mouse assessed as peak of maximum parasitemia at 214 umol/kg/day, po for 14 days administered in cholesterol/surfactant/phosphate buffer measured up to 60 days relative to control", "type": "functional", "in_short": "as §3"}, "[14]": {"test_system": "Trypanosoma cruzi", "test": "Antitrypanosomal activity against Trypanosoma cruzi CL Brener infected in BALB/c mouse assessed as mouse survival at 107 umol/kg/day, po for 14 days administered in saline and tween 80 measured up to 60 days relative to control", "type": "functional", "in_short": "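Male BALB/c mice (30 days old, 25–30 g, SPF) infected i.p.; daily intragastric gavage for 14 days, starting day 6 postinfection, in saline/Tween 80 (4:1 v/v); n = 8/group; vehicle-only control. Parasitemia counted by hemocytometer in tail-vein blood; survival followed to 65 days postinfection.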"}, "[15]": {"test_system": "Trypanosoma cruzi", "test": "Antitrypanosomal activity against Trypanosoma cruzi CL Brener infected in BALB/c mouse assessed as mouse survival at 214 umol/kg/day, po for 14 days administered in cholesterol/surfactant/phosphate buffer measured up to 60 days relative to control", "type": "functional", "in_short": "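Infected male BALB/c mice (30 days old, 25–30 g) were gavaged daily from day 6 postinfection for 14 days. Vehicle was a microemulsion of 10% cholesterol, 10% surfactant (soya phosphatidylcholine/sodium oleate/polyoxyl-40 hydrogenated castor oil) and 80% phosphate buffer pH 7.4. n = 7/group, with vehicle controls. Tail-vein parasitemia was taken weekly for 60 days and mortality recorded.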"}}, "data": [{"molecule": "Br.C=CCn1c(-c2ccc(Cl)cc2)cs\\c1=N/N=C/C=C/c1ccco1.O", "values": [{"measurement": "IC50", "setting": "[1]", "result": "< 250", "unit": "nM"}, {"measurement": "selectivity ratio", "setting": "[2]", "result": "> 1000"}, {"measurement": "Ratio IC50", "setting": "[3]", "result": "> 234"}, {"measurement": "inhibition of growth at 25 µM", "setting": "[4]", "result": 70, "unit": "%"}, {"measurement": "Activity", "setting": "[5]", "result": "Non-toxic"}, {"measurement": "Activity", "setting": "[6]", "result": "Non-toxic"}, {"measurement": "Activity", "setting": "[7]", "result": "Non-toxic"}, {"measurement": "Activity", "setting": "[8]", "result": "Non-toxic"}, {"measurement": "remaining at 1 h, 1000 µM", "setting": "[9]", "result": "> 95", "unit": "%"}, {"measurement": "remaining at 1 h, 1000 µM", "setting": "[10]", "result": "> 95", "unit": "%"}, {"measurement": "Stability", "setting": "[11]", "result": "Stable"}, {"measurement": "Time", "setting": "[12]", "result": 35, "unit": "days"}, {"measurement": "Time", "setting": "[13]", "result": 35, "unit": "days"}, {"measurement": "survival at 107 µmol/kg", "setting": "[14]", "result": 75, "unit": "%"}, {"measurement": "survival at 214 µmol/kg", "setting": "[15]", "result": 100, "unit": "%"}]}]}
